This passage reports Activity and viability results from ChEMBL document CHEMBL1212863, “Synthesis, and biological evaluation of 2-(4-aminophenyl)benzothiazole derivatives as photosensitizing agents” (2010).

Activity calls are given as the source filed them. No cut-off for these calls is given here.

Test [1] in a line: Cell cycle arrest in human BCC cells assessed as accumulation at sub G1 phase at 4 uM incubated for 4 hrs followed by 1 J/cm'2 UV irradiation measured after 24 hrs […]. It is filed as functional. The method, boiled down:
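BCC cells (ATCC; RPMI1640, 10% FCS) exposed 4 h to agent, rinsed, irradiated in PBS with UVA (365 nm peak, 0.75 mW/cm²) at 1 J/cm². After 24 h, cells were fixed in 50% cold ethanol at −20 °C, treated with 100 µg/mL RNase A for 20 min at 37 °C, and stained with 50 µg/mL PI. 10,000 events were read by flow cytometry; the sub-G1 fraction was counted as apoptotic.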
In general terms: In flow cytometry, cells or beads pass a laser one at a time.

In test [2] the test system is BCC. In words: Inhibition of MAPK phosphorylation in human BCC cells at 4 uM incubated for 4 hrs followed by 1 J/cm'2 UV irradiation. In kind it is cell-based. In short, it runs like this:
(§1)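 BCC cells were exposed to drug with UVA irradiation. Blots were blocked in 5% milk/PBS-T and probed for total and phospho-ERK, p38 and JNK. HRP secondaries and chemiluminescence were used; bands were quantified by densitometric scanning.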

Test [3] concerns BCC. In words: Induction of apoptosis in human BCC cells assessed as decrease in mitochondrial potential at 2 uM incubated for 4 hrs followed by 1 J/cm'2 UV irradiation measured after 24 hrs. It is filed as functional, cell-based. The method, boiled down:
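BCC dishes grown 24 h were pretreated 4 h at 0, 2 or 4 µM and given 1 J/cm² UVA, then trypsinized. Cells were stained 30 min at room temperature with DiOC₆ (100 nM/mL), washed, and read immediately by flow cytometry (FL-1, 530/30 nm). The percentage of cells with reduced Δψmt was scored from 10,000 cells. Three independent experiments were run.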

Test [4] can be described thus: Phototoxicity against human BCC cells assessed as cell viability at 4 uM incubated for 4 hrs followed by 0.5 J/cm'2 UV irradiation measured after 24 hrs by MTT assay. In kind it is functional. Conditions: light or radiation study, read-out: Activity. In short, it runs like this: (§2)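 MTT assay: BCC cells were seeded at 2500/well and attached overnight. Cells were incubated 4 h with drug in triplicate, rinsed, irradiated in PBS with 365 nm UVA (0.25, 0.5 or 1 J/cm²), then returned to medium. After 24 h, MTT was added for 2 h at 37 °C, formazan was dissolved in DMSO, and absorbance was read at 540 nm relative to untreated controls.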
(In general: Tetrazolium assays rely on reduction of a dye to a coloured formazan, in cell work by metabolically active cells.)

Test [5] is described as follows: Induction of apoptosis in human BCC cells assessed as caspase3 activation at 4 uM incubated for 4 hrs followed by 1 J/cm'2 UV irradiation measured after 24 hrs […].
In test [6] the target is c-Jun N-terminal kinase, JNK (Homo sapiens) (UniProt P45983+P53779+P45984). In words: Inhibition of JNK phosphorylation in human BCC cells at 4 uM incubated for 4 hrs followed by 1 J/cm'2 UV irradiation. In kind it is cell-based. The method, boiled down: as §1
The nature of test [7]: Phototoxicity against human BCC cells assessed as cell viability at 4 uM incubated for 4 hrs followed by 1 J/cm'2 UV irradiation measured after 24 hrs by MTT assay. Conditions: light or radiation study, read-out: Activity. In kind it is functional. In short, it runs like this: as §2
Test [8] is described as follows: Induction of apoptosis in human BCC cells assessed as decrease in intracellular ATP level at 4 uM incubated for 4 hrs followed by 1 J/cm'2 UV irradiation […]. In kind it is functional. On the set-up: scale not given: the % may be the effect or the level left.
The test system of test [9] is BCC. In words: Induction of apoptosis in human BCC cells assessed as increase in intracellular H2O2 level at 4 uM incubated for 4 hrs followed by 1 J/cm'2 UV irradiation […]. In kind it is functional, cell-based. The method, boiled down: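 ROS was measured in BCC cells given 0–4 µM drug, with or without catalase (800 U/mL) pretreatment, and then irradiated with UVA. Immediately after irradiation, DCFH-DA (10 µM) was added for 30 min at 37 °C. DCF fluorescence was read by flow cytometry on FL-1.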

The subject of test [10] is BCC. In words: Induction of ERK phosphorylation in human BCC cells at 4 uM incubated for 4 hrs followed by 1 J/cm'2 UV irradiation.
Test [11] can be described thus: Phototoxicity against human BCC cells assessed as cell viability at 4 uM incubated for 4 hrs followed by 0.25 J/cm'2 UV irradiation measured after 24 hrs by MTT assay. It is filed as functional. Conditions: light or radiation study, read-out: Activity. The method, boiled down: as §2
A short description of test [12]: Induction of apoptosis in human BCC cells assessed as caspase3 activation at 4 uM incubated for 4 hrs followed by 1 J/cm'2 UV irradiation measured after 24 hrs […]. In kind it is functional. Conditions: in the assay text read “2 uM” for “4 uM”. In short, it runs like this: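 Caspase-3 was measured in BCC cells 24 h after 4 h drug exposure and 1 J/cm² UVA (365 nm) given in PBS. Pellets were lysed in cold buffer (25 µL per 10⁶ cells), spun at 12,000 rpm for 10 min at 4 °C, and the supernatant assayed colorimetrically by pNA release at 405 nm. Results are mean SD.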

A short description of test [13]: Induction of apoptosis in human BCC cells assessed as decrease in intracellular ATP level at 2 uM incubated for 4 hrs followed by 1 J/cm'2 UV irradiation […]. It is filed as functional. On the set-up: scale not given: the % may be the effect or the level left.

In the case of `CCc1ccc2nc(-c3ccc(N)cc3)sc2c1`, the Activity in test [1] came to 29.2%.

With `COc1ccc2nc(-c3ccc(N)cc3)sc2c1`, in test [1], the Activity was 6.5%.

On to `COc1ccc2nc(-c3ccc(N)c(C)c3)sc2c1`, for which the Activity in [1] worked out at 14.8%.

With `COc1cccc2nc(-c3ccc(N)cc3)sc12`, the Activity in [1] worked out at 24.4%.

As for `CCc1ccc2nc(-c3ccc(N)c(C)c3)sc2c1`, in [1], the Activity was 13.8%.

With `Nc1ccc(-c2nc3ccc(C(F)(F)F)cc3s2)cc1`, the outcome in test [2] and in test [6] was inactive. In addition, the result in test [3], in [9] and in [10] was Active. Besides, the Activity is 35.4% in [1]; 27.5% in test [5]; 45% in test [8]; 19.5% in [12]; 30% in test [13]. Further, the viability at 4 µM in [4] was 65%; in test [7] it was 45%; in test [11], 71%.

For `Cc1cc(-c2nc3ccccc3s2)ccc1N`, the Activity in test [1] amounted to 13.6%.

On to `Cc1cc(-c2nc3ccc(C(F)(F)F)cc3s2)ccc1N`, for which the Activity in test [1] amounted to 6.4%.

In the case of `Cc1ccc2nc(-c3ccc(N)cc3)sc2c1`, in test [1], the Activity amounted to 13.4%.

`Nc1ccc(-c2nc3ccccc3s2)cc1`: the Activity in test [1] was 6.5%.
